The values that follow come from ChEMBL document CHEMBL3352149, “Promiscuity and selectivity in covalent enzyme inhibition: a systematic study of electrophilic fragments” (J Med Chem, 2014).

The source made the active and inactive calls. The calls are words filed in the database; no cut-off is given here. Bounds are passed on as bounds.

In assay [1] the test system is Escherichia coli. Description: Induction of covalent MurA enzyme adduct formation preincubated with UNAG substrate for 10 mins compound treated at 300 uM after 1 hr by ESI-MS analysis. Summed up: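 E. coli MurA (25 μM) preincubated with UNAG 300 μM for 10 min at 37 °C, then test compound added at 300 μM. Incubation ran 60 min at 37 °C in 50 mM NH₄HCO₃, pH 7.9. Samples were spin-desalted on Sephadex G-25, then analysed by flow-injection positive-mode ESI-MS for enzyme adducts. Untreated enzyme served as control.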

Assay [2] deals with Escherichia coli. The assay is described as follows: Inhibition of wild-type Escherichia coli MurC compound preincubated for 10 mins before substrate addition at 25 uM measured after 15 mins by LC-MS method. Summed up: (§1)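 E. coli wild-type enzyme (4 nM) was preincubated with 25 μM compound for 10 min at 37 °C. Enzymatically generated nucleotide-sugar substrate (~200 μM) plus ATP (~200 μM), or NADPH 200 μM for MurB, was added for 10 min. Reactions were started with amino-acid cosubstrate (MurC–F) or EP-UNAG (MurB), run 15 min at 37 °C, and quenched with formic acid. Product was measured by negative-ESI LC-MS EIC peak area. MgCl2: MurC 10, MurD/E 2, MurF 5 mM; MurB had 5 mM KCl. All in 50 mM NH4HCO3, 0.07% BSA, 1% DMSO; triplicate.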

The target of assay [3] is Genome polyprotein (West Nile virus) (UniProt P06935). The assay is described as follows: Inhibition of West Nile virus NS2B-NS3 protease at 50 uM.
For assay [4], the system named is Escherichia coli. The assay is described as follows: Inhibition of wild-type Escherichia coli MurA compound preincubated for 10 mins before substrate addition at 25 uM measured after 15 mins by LC-MS method.
The nature of assay [5]: GSH reactivity of the compound assessed as adducts formation by RP-HPLC analysis. In short, it runs like this: (§2)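 Fresh aqueous glutathione (10 mM solution) was added to 50 mM Tris-maleate buffer, pH 7.5. The reaction was started with compound from 10 mM DMSO stock (final 250 μM). Mixtures were followed by reversed-phase HPLC on an ODS column with a gradient to 100% B; rate constants are given in l·mol⁻¹·s⁻¹.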

The nature of assay [6]: GSH reactivity of the compound assessed as half life by RP-HPLC analysis.
Assay [7] addresses Methionine aminopeptidase 1 (Homo sapiens) (UniProt P53582). The assay is described as follows: Inhibition of human MetAP at 25 uM after 20 mins by HPLC analysis. Summed up:
(§3)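 Endpoint assay. Enzyme (50 nM) was preincubated with 25 μM compound for 20 min at 37 °C in 50 mM Tris pH 7.5, 100 mM NaCl, 100 μM CoCl2, 0.075% BSA. MGMM substrate (400 μM) was then added for 15 min (human MetAP-1) or 20 min (E. coli MetAP). Reactions were stopped with TFA. GMM product was quantified by RP-HPLC, UV 214 nm. Triplicate.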

Assay [8] concerns Escherichia coli. The assay is described as follows: Inhibition of wild-type Escherichia coli MurE compound preincubated for 10 mins before substrate addition at 25 uM measured after 15 mins by LC-MS method. In short, it runs like this:
as §1

Assay [9] has as its system Escherichia coli. Description: Inhibition of wild-type Escherichia coli MurF compound preincubated for 10 mins before substrate addition at 25 uM measured after 15 mins by LC-MS method. Summed up: as §1
Assay [10] concerns Escherichia coli. Description: Induction of covalent MurE enzyme adduct formation preincubated with UNAG substrate for 10 mins compound treated at 300 uM after 1 hr by ESI-MS analysis.
The test system of assay [11] is Escherichia coli. The assay is described as follows: Inhibition of wild-type Escherichia coli MurD compound preincubated for 10 mins before substrate addition at 25 uM measured after 15 mins by LC-MS method. Summed up: as §1
In assay [12] the test system is Escherichia coli. The assay is described as follows: Inhibition of Escherichia coli MetAP at 25 uM after 20 mins by HPLC analysis. In short, it runs like this:
as §3

The target in assay [13] is Prothrombin (Bos taurus) (UniProt P00735). The assay is described as follows: Inhibition of Bovine thrombin using Boc-Val-Pro-Arg-AMC as substrate compound preincubated at 25 uM for 15 mins by fluorescence assay. In short, it runs like this:
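Bovine thrombin (final 10 nM) was preincubated 15 min with 25 μM compound in 50 mM Tris-HCl pH 7.5, 150 mM NaCl, 0.05% Tween 20. The reaction was started with Boc-Val-Pro-Arg-AMC (50 μM final). Fluorescence (ex 355/em 460 nm) was monitored continuously for 10 min; activity taken as slope (RFU/s). Triplicate.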

In assay [14] the test system is HeLa. The assay is described as follows: Cytotoxicity against human HeLa cells assessed as reduction in cell viability after 24 hrs by CellTiter-Blue assay. The class given is cell-based. In short, it runs like this:
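HeLa cells seeded in triplicate at 5×10^3 cells/well and grown 24 h at 37 °C/5% CO2. Compounds at varying concentrations were added as a 2x stock in phenol-red-free DMEM with FBS, penicillin/streptomycin, sodium pyruvate and L-glutamine, then left 24 h. Medium was replaced with CellTiter-Blue medium for 3 h. A570/A610 was read after background subtraction, as % of untreated controls; EC50 derived.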

Assay [15] concerns Escherichia coli. Description: Induction of covalent MetAP enzyme adduct formation at 300 uM after 1 hr by ESI-MS analysis. Summed up:
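E. coli MetAP (25 μM) was incubated with 300 μM compound for 60 min at 37 °C in 50 mM NH4HCO3, pH 7.9, with 200 μM CoCl2. Untreated enzyme served as control. Samples were spin-desalted on Sephadex G-25 and analysed by flow-injection ESI-MS in positive mode (isocratic water/acetonitrile 95/5 with 0.1% formic acid), looking for covalent adducts.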

In assay [16] the test system is Escherichia coli. Description: Inhibition of wild-type Escherichia coli MurB compound preincubated for 10 mins before substrate addition at 25 uM measured after 15 mins by LC-MS method. Summed up: as §1
The target of assay [17] is Genome polyprotein (dengue virus type 2) (UniProt P12823). Description: Inhibition of Dengue virus serotype 2 NS2B-NS3 protease at 50 uM.
A short description of assay [18]: GSH reactivity of the compound assessed as adducts formation meaured over 3 hrs by RP-HPLC analysis. In short, it runs like this: as §2
Assay [19] concerns Escherichia coli. The assay is described as follows: Induction of covalent MurB enzyme adduct formation preincubated with UNAG substrate for 10 mins compound treated at 300 uM after 1 hr by ESI-MS analysis.

Genome polyprotein (West Nile virus), sequence (P06935 whole entry): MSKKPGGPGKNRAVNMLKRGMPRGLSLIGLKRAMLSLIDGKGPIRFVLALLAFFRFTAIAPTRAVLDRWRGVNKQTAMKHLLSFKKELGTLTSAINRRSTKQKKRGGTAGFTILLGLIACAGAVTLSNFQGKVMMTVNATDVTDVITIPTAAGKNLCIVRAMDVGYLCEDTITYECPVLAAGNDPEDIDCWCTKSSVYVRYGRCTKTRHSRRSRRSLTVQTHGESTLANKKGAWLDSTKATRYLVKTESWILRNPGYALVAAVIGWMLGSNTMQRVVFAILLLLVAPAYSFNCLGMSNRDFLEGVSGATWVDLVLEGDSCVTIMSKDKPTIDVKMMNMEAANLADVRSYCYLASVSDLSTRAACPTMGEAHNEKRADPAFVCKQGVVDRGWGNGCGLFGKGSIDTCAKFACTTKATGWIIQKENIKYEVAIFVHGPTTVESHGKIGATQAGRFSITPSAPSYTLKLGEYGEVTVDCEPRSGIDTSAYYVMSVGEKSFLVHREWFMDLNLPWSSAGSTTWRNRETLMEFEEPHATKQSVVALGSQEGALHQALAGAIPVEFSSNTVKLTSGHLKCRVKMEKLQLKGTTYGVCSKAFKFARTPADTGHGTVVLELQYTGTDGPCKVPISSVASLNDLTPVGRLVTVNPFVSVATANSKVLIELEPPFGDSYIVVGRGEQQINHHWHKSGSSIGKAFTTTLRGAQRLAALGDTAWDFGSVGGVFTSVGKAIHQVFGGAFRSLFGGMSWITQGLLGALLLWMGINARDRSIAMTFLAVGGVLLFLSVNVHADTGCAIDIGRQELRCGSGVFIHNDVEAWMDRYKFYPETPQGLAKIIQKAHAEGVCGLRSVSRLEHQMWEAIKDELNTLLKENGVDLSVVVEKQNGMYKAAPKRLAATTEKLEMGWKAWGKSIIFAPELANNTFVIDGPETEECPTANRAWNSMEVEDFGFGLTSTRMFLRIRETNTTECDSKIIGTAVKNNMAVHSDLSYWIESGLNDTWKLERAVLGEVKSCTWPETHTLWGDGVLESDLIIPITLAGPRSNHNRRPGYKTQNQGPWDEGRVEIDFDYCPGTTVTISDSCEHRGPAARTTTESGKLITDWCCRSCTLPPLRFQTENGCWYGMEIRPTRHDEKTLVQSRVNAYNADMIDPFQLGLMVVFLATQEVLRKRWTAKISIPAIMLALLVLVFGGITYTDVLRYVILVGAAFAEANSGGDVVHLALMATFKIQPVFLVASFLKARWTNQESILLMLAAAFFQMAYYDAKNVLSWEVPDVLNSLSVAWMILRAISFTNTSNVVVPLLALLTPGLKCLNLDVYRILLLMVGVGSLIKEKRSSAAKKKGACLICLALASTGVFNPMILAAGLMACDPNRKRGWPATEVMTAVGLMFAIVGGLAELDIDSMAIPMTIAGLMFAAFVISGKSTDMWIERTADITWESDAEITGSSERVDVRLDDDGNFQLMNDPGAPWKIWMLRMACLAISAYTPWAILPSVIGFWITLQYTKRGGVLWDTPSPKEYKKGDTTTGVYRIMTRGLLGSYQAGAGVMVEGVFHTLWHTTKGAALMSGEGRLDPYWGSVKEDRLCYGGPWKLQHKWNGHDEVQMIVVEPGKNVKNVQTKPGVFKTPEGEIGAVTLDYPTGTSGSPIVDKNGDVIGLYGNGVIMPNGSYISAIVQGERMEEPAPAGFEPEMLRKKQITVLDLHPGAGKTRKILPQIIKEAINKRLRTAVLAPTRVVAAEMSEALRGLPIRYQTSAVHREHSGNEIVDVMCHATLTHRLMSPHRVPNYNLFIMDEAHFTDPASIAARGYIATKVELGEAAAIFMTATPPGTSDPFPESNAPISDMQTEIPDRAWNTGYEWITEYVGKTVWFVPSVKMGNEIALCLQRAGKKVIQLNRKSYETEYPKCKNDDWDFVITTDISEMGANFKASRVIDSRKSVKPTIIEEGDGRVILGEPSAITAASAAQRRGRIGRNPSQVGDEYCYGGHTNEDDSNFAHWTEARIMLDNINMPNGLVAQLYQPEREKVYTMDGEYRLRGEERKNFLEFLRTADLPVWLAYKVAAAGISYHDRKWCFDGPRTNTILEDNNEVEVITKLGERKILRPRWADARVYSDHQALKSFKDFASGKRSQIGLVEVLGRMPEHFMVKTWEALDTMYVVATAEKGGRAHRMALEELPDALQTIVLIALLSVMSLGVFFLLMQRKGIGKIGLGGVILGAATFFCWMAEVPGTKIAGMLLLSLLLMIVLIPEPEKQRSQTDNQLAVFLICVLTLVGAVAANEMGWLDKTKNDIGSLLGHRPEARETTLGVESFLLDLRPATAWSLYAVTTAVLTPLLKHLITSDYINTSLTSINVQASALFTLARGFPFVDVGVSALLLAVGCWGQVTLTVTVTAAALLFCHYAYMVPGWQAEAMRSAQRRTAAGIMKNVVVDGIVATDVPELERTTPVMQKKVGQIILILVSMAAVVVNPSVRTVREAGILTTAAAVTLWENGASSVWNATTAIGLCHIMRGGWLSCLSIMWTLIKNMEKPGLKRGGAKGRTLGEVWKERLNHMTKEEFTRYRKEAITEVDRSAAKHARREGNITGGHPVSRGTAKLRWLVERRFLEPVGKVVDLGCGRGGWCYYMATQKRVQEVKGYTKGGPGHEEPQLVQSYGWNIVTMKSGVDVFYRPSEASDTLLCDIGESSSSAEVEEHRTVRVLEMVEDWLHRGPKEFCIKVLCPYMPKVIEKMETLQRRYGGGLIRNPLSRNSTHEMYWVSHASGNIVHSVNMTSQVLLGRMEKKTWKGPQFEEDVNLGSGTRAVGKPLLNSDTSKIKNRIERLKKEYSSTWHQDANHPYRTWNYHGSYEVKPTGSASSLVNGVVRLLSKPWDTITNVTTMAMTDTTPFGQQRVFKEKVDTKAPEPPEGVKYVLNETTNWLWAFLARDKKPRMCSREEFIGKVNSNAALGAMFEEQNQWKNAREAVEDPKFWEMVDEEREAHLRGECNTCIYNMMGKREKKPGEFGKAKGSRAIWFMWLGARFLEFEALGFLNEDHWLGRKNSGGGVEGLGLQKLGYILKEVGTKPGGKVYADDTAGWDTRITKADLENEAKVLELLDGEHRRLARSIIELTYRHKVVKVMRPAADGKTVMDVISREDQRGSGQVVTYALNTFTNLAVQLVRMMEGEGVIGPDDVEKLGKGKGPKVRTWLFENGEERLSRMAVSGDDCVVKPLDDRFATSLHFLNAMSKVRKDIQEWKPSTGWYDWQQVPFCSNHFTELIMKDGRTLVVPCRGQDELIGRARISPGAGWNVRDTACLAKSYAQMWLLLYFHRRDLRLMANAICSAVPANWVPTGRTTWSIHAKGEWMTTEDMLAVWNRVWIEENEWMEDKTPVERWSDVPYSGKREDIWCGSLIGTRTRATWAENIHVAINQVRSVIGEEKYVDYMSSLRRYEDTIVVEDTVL

On to `O=C(Nc1ccccc1)C1CC(Br)=NO1` (centres undefined), for which the result in assay [1] was inactive. Moreover, the inhibition in assay [2], in assay [3], in assay [4], in assay [7], in assay [8] and in [9] was below 15% throughout. Moreover, the inhibition in assay [11], in assay [12], in assay [13], in assay [16] and in assay [17] was below 15% in each case. Also, the Activity in [5], in assay [10] and in assay [15] was below 0.1 L/mol/s throughout. The T1/2 in [6] was above 200 h. Moreover, the concentration giving a half-maximal response (EC50) in assay [14] was above 100 µM.

With `C=CC(=O)Nc1ccccc1`, the result in assay [1] was inactive. Moreover, the inhibition in assay [2], in assay [3], in assay [4], in [7], in assay [8] and in assay [9] was below 15% each time. The inhibition in [11], in [12], in assay [13], in [16] and in [17] was below 15% in each case. Also, the Activity in assay [5] was below 0.1 L/mol/s; in assay [10], below 0.1 L/mol/s; in assay [15] it was below 0.1 L/mol/s; in [18] it was below 5%. Moreover, the EC50 in assay [14] is above 100 µM.

In the case of `O=C(Nc1ccc([N+](=O)[O-])cc1)C1CC(Br)=NO1` (centres undefined), the Activity in [19], in assay [5], in assay [10] and in assay [15] was below 0.1 L/mol/s each time. For the same compound, the inhibition in assay [2] is below 15%; in [3], below 15%; in assay [4], below 15%; in assay [7], below 15%; in [8], 44%; in assay [9] it was below 15%. Besides, the inhibition in assay [11] was below 15%; in assay [12] it was 28%; in [13] it was below 15%; in [16], below 15%; in assay [17], below 15%. Besides, in assay [6], the T1/2 was above 200 h. Also, in [14], the EC50 worked out at 73.4 µM.

Regarding `O=C(Nc1ccc(F)cc1)n1ccnc1`, the Activity in assay [19] and in assay [5] was below 0.1 L/mol/s each time. In addition, the inhibition is below 15% in assay [2]; below 15% in assay [3]; 28% in [4]; below 15% in assay [7]; below 15% in [8]; below 15% in assay [9]. In addition, the inhibition in assay [11], in assay [12], in assay [13], in assay [16] and in [17] was below 15% in each case.
